What was measured:
[1] = tested on: Hepatitis B virus; test: Antiviral activity against Hepatitis B virus infected in human 2.2.15 cells assessed as reduction of […] after 72 hrs by southern DNA hybridization method; assay type: functional, organism-based; settings: HepG2 2.2.15, 72 h
[2] = tested on: Human immunodeficiency virus 1; test: Antiviral activity against Human immunodeficiency virus 1 3B virus infected in human MT2 cells assessed as inhibition of virus-induced cytopathic effect by colorimetry; assay type: functional, organism-based
Method in brief: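 MT-2 cells, 1 × 10^3 per well in triplicate, infected with HIV-1 IIIB at 0.1 TCID50/cell and cultured with compounds. Viral CPE quantified by MTT colorimetry after 5 days to estimate EC50.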

[3] = Cytotoxicity against human Huh-7 cells by luminescence based cell viability assay
[4] = tested on: MT2; test: Cytotoxicity against human MT2 cells after 5 days by colorimetry; assay type: cell-based; settings: MT2, 120 h
Method in brief: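 Uninfected MT-2 cells coincubated with compounds for 5 days. Cytotoxicity by colorimetric quantitation.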

[5] = tested on: Hepatitis C virus; test: Antiviral activity against Hepatitis C virus genotype 1b Con1 infected in human Huh-luc/neo-ET replicon cells assessed as reduction of replicon luciferase signal after 72 hrs by luciferase reporter assay; assay type: functional, organism-based, Hepacivirus hominis
Method in brief: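 Replicon cells grown without G418, seeded at 5 × 10^3 per well, treated next day in duplicate with serial dilutions (DMSO control) at 37°C for 72 h. After a PBS wash, cells lysed in ice-cold passive lysis reagent and firefly luciferase RLU read as percent of compound-free control. EC50 by nonlinear regression of the dose-effect curve.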

[6] = Cytotoxicity against human HuH7 cells by luminescence based cell viability assay; set-up: species or system Huh-7
Method in brief: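 Exponentially growing Huh-7 cells seeded at 1 × 10^4 per well and incubated with compounds for 3 days. Viability read by CellTiter-Glo luminescence, used for dark compounds that interfere with methylene blue absorbance at 595 nm. CC50 derived.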

[7] = tested on: CCRF-CEM; test: Mitochondrial DNA toxicity in human CEM cells; assay type: cell-based
Method in brief: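 CEM cell lysates slot-blotted and hybridized with an mtDNA-specific probe, then reprobed with an Alu probe as internal control. Bands quantified by autoradiography and densitometry.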

[8] = tested on: Hepatitis C virus; test: Antiviral activity against Hepatitis C virus genotype 1b Con1 infected in human Huh-luc/neo-ET replicon cells assessed as reduction of replicon luciferase signal after 72 hrs by luciferase reporter assay in presence of 0% fetal bovine serum; assay type: functional, organism-based, Hepacivirus hominis
Method in brief: (§1)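 Huh-luc/neo-ET cells without G418, incubated with serially diluted compounds in medium containing 5%, 10%, 20% or 40% (vol/vol) FBS. Firefly luciferase read after 72 h. EC50 from dose-effect curves. The 0% value is a theoretical EC50 extrapolated from the plot of EC50 versus serum level. Means ± SD of three independent experiments.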

[9] = tested on: Hepatitis C virus; test: Antiviral activity against Hepatitis C virus genotype 1b Con1 infected in human Huh-luc/neo-ET replicon cells assessed as reduction of replicon luciferase signal after 72 hrs by luciferase reporter assay in presence of 10% fetal bovine serum; assay type: functional, organism-based, Hepacivirus hominis; method in brief: as §1
[10] = tested on: Hepatitis C virus; test: Antiviral activity against Hepatitis C virus genotype 1b Con1 infected in human Huh-luc/neo-ET replicon cells assessed as reduction of replicon luciferase signal after 72 hrs by luciferase reporter assay in presence of 40% fetal bovine serum; assay type: functional, organism-based, Hepacivirus hominis; method in brief: as §1
[11] = target: Cytochrome c (Homo sapiens, UniProt P99999); test: Binding affinity to Cytochrome C
[12] = tested on: Hepatitis C virus; test: Antiviral activity against Hepatitis C virus genotype 1b Con1 infected in human Huh-luc/neo-ET replicon cells assessed as reduction of replicon luciferase signal after 72 hrs by luciferase reporter assay in presence of 20% fetal bovine serum; assay type: functional, organism-based, Hepacivirus hominis; method in brief: as §1
[13] = tested on: Hepatitis C virus; test: Antiviral activity against Hepatitis C virus genotype 1b Con1 infected in human Huh-luc/neo-ET replicon cells assessed as reduction of replicon luciferase signal after 72 hrs by luciferase reporter assay in presence of 5% fetal bovine serum; assay type: functional, organism-based, Hepacivirus hominis; method in brief: as §1
[14] = tested on: Hepatitis C virus; test: Antiviral activity against Hepatitis C virus genotype 2a JFH1 infected in human YSGR-JFH replicon cells assessed as inhibition of virus RNA level after 72 hrs by quantitative RT-PCR; assay type: functional, organism-based, Hepacivirus hominis; settings: subtype 2a JFH1, 72 h
Method in brief: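 YSGR-JFH genotype 2a subgenomic replicon cells (maintained with 400 μg/ml G418), 1 × 10^5 per well, incubated with DMSO, serially varied compound, or IFN-α-2a for 72 h. HCV RNA by qRT-PCR normalized to β-actin, as percent of mock-treated control. Mean ± SD of three independent experiments.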

Sequence of Cytochrome c (P99999 whole entry): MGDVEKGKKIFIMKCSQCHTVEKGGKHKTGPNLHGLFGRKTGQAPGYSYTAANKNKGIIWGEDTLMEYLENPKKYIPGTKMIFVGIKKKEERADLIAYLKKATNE

| Compound | EC50 [1] | EC50 [2] | EC50 [5] | EC50 [8] | EC50 [9] | EC50 [10] | Kd [11] | EC50 [12] | EC50 [13] | EC50 [14] | CC50 [3] | CC50 [4] | CC50 [6] | IC50 [7] |
| --- | --- | --- | --- | --- | --- | --- | --- | --- | --- | --- | --- | --- | --- | --- |
| O=C(O)c1cccc(-c2ccc(-c3c4nc(c(-c5ccc(-c6cccc(C(=O)O)c6)cc5)c5ccc([nH]5)c(-c5ccc(-c6cccc(C(=O)O)c6)cc5)c5nc(c(-c6ccc(-c7cccc(C(=O)O)c7)cc6)c6ccc3[nH]6)C=C5)C=C4)cc2)c1 | > 20 µM | > 25 µM | 0.764 µM |  |  |  |  |  |  |  | 42.3 µM | > 25 µM | 13 µM | 22 µM |
| O=C(O)c1ccc(-c2c3nc(c(-c4ccc(C(=O)O)cc4)c4ccc([nH]4)c(-c4ccc(C(=O)O)cc4)c4ccc([nH]4)c(-c4ccc(C(=O)O)cc4)c4nc2C=C4)C=C3)cc1 | > 10 µM | > 25 µM | 0.243 µM | 0.0482 µM | 0.243 µM | 0.948 µM | 0.95 µM | 0.513 µM | 0.124 µM | 1.9 µM | > 50 µM | > 25 µM | > 50 µM | > 50 µM |
| O=C(O)CNC(=O)c1ccc(-c2ccc(-c3c4nc(c(-c5ccc(-c6ccc(C(=O)NCC(=O)O)cc6)cc5)c5ccc([nH]5)c(-c5ccc(-c6ccc(C(=O)NCC(=O)O)cc6)cc5)c5nc(c(-c6ccc(-c7ccc(C(=O)NCC(=O)O)cc7)cc6)c6ccc3[nH]6)C=C5)C=C4)cc2)cc1 | > 20 µM | 1.5 µM | 0.148 µM |  |  |  |  |  |  |  | > 50 µM | 13 µM | > 50 µM | > 50 µM |
| O=C(O)CNC(=O)c1ccc(-c2c3nc(c(-c4ccc(C(=O)NCC(=O)O)cc4)c4ccc([nH]4)c(-c4ccc(C(=O)NCC(=O)O)cc4)c4nc(c(-c5ccc(C(=O)NCC(=O)O)cc5)c5ccc2[nH]5)C=C4)C=C3)cc1 | > 10 µM | > 25 µM | 1.8 µM |  |  |  |  |  |  |  | 27 µM | 3.2 µM | > 50 µM | 15 µM |
| O=C(O)c1cc(C(=O)O)cc(-c2c3nc(c(-c4cc(C(=O)O)cc(C(=O)O)c4)c4ccc([nH]4)c(-c4cc(C(=O)O)cc(C(=O)O)c4)c4nc(c(-c5cc(C(=O)O)cc(C(=O)O)c5)c5ccc2[nH]5)C=C4)C=C3)c1 |  | > 100 µM | 13.6 µM |  |  |  |  |  |  |  | > 50 µM | > 50 µM | > 50 µM | 25 µM |

Further lines, with some results ahead:

| EC50 [1] | EC50 [2] | EC50 [5] | EC50 [8] | EC50 [9] | EC50 [10] | Kd [11] | EC50 [12] | EC50 [13] | EC50 [14] | Compound | CC50 [3] | CC50 [4] | CC50 [6] | IC50 [7] |
| --- | --- | --- | --- | --- | --- | --- | --- | --- | --- | --- | --- | --- | --- | --- |
| > 10 µM | > 25 µM | 0.877 µM | 0.38 µM | 0.877 µM | 1.48 µM | 17 µM | 1.21 µM | 0.633 µM |  | O=C(O)c1ccc(-c2ccc(-c3c4nc(c(-c5ccc(-c6ccc(C(=O)O)cc6)cc5)c5ccc([nH]5)c(-c5ccc(-c6ccc(C(=O)O)cc6)cc5)c5ccc([nH]5)c(-c5ccc(-c6ccc(C(=O)O)cc6)cc5)c5nc3C=C5)C=C4)cc2)cc1 | 18.6 µM | 25 µM | 32.2 µM | 6 µM |
| > 10 µM | 4.1 µM | 2.5 µM |  |  |  | 1.7 µM |  |  |  | COC(=O)[C@H](CC(=O)O)NC(=O)c1cc(C(=O)N[C@@H](CC(=O)O)C(=O)OC)cc(-c2ccc(-c3c4nc(c(-c5ccc(-c6cc(C(=O)N[C@@H](CC(=O)O)C(=O)OC)cc(C(=O)N[C@@H](CC(=O)O)C(=O)OC)c6)cc5)c5ccc([nH]5)c(-c5ccc(-c6cc(C(=O)N[C@@H](CC(=O)O)C(=O)OC)cc(C(=O)N[C@@H](CC(=O)O)C(=O)OC)c6)cc5)c5nc(c(-c6ccc(-c7cc(C(=O)N[C@@H](CC(=O)O)C(=O)OC)cc(C(=O)N[C@@H](CC(=O)O)C(=O)OC)c7)cc6)c6ccc3[nH]6)C=C5)C=C4)cc2)c1 |  | > 25 µM | 12.5 µM | 10 µM |
| > 10 µM | 1.05 µM | > 12.5 µM |  |  |  |  |  |  |  | O=C(O)CNC(=O)c1cc(C(=O)NCC(=O)O)cc(-c2ccc(-c3c4nc(c(-c5ccc(-c6cc(C(=O)NCC(=O)O)cc(C(=O)NCC(=O)O)c6)cc5)c5ccc([nH]5)c(-c5ccc(-c6cc(C(=O)NCC(=O)O)cc(C(=O)NCC(=O)O)c6)cc5)c5nc(c(-c6ccc(-c7cc(C(=O)NCC(=O)O)cc(C(=O)NCC(=O)O)c7)cc6)c6ccc3[nH]6)C=C5)C=C4)cc2)c1 | > 50 µM | 15 µM | 12.5 µM | 12.5 µM |

Source: ChEMBL document CHEMBL1212775, “A novel class of meso-tetrakis-porphyrin derivatives exhibits potent activities against hepatitis C virus genotype 1b replicons in vitro” (Antimicrob Agents Chemother, 2010)
